The source of these data is ChEMBL document CHEMBL1150597, “Syntheses of two cytotoxic sinapyl alcohol derivatives and isolation of four new related compounds from Ligularia nelumbifolia” (J Nat Prod, 2002).

Format in all cases: functional, cell-based
The test system of one assay is KB. The assay can be described thus: Cytotoxicity against human KB cells after 72 hrs. In short, it runs like this:
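KB cells from the American Type Culture Collection; growth monitored after 72 h incubation with compound. IC50 taken as the drug concentration giving 50% growth inhibition.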

Another assay relates to A549. The assay can be described thus: Cytotoxicity against human A549 cells by SRB assay.
The next assay relates to HL-60. The assay can be described thus: Cytotoxicity against human HL60 cells by SRB assay.

Broadly, the IC50 is the point on the concentration scale where inhibition reaches its midpoint. Read a low IC50 as greater potency. On to `COc1cc(/C=C/CO)cc(OC)c1OC/C=C(\C)CCC=C(C)C` [NELUMOL A], for which the concentration for half-maximal inhibition (IC50) amounted to 3 µM in the assay with KB, 34 µM in the assay with A549 and 6.7 µM in the assay on HL-60.
In the assay on KB, `COc1cc(/C=C/CO)cc(OC)c1OCC=C(C)C` showed a half-maximal inhibitory concentration (IC50) of 7.8 µM.
The compound `COc1cc(/C=C/CO)cc(OC)c1OCc1ccccc1` came in with a concentration for half-maximal inhibition (IC50) in the assay with KB of 860 µM.
In the case of `COc1cc(/C=C/C=O)cc(OC)c1OC/C=C(\C)CCC=C(C)C` [NELUMAL A], the 50% inhibitory concentration (IC50) in the assay on KB was determined as 2.6 µM; with A549 it was 22 µM; in the assay on HL-60, 12 µM.
Turning to `COc1cc(/C=C/C=O)cc(OC)c1OCc1ccccc1`, the midpoint of inhibition in the assay with KB, the IC50, lay at 640 µM.
